Test results from the M2OR odorant receptor database.

Experiments:
Settings in all cases: stereoisomer not certain
[1] = molecular target: T1, Or5p80 (Mus musculus) (UniProt Q8VG42)
T1 sequence (whole entry): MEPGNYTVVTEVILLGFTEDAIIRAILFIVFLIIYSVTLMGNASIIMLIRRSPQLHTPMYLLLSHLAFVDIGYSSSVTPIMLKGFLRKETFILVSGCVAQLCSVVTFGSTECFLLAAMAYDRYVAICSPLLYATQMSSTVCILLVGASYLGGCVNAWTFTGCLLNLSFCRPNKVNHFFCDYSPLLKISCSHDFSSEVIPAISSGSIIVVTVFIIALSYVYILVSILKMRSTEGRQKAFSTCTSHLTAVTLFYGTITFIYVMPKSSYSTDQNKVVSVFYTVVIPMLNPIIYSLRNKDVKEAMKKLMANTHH
Outline: (§1)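 Each entry records the cell line, G-protein, co-transfected protein and tags used. Methods varied with the source, often transient luciferase assays in mammalian cell lines. A receptor–molecule pair is called responsive (active) if the original authors judged its signal statistically different from baseline and non-responsive (inactive) otherwise.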

[2] = molecular target: T2, Or7a40 (Mus musculus) (UniProt Q9JHB2)
T2 sequence (whole entry): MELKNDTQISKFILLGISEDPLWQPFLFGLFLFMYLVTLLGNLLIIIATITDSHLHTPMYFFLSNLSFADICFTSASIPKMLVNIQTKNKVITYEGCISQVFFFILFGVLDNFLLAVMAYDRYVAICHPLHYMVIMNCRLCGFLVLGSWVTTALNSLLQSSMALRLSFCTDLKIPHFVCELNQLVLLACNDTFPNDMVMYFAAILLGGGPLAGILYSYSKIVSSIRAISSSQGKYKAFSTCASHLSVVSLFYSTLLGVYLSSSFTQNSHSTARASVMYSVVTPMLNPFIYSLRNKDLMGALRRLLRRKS
Outline: as §1

[3] = test system: Q8VF87 A279V
Outline: as §1

[4] = test system: Q8VF87 E162D
Outline: as §1

[5] = test system: Q8VF87 I202L
Outline: as §1

[6] = test system: Q8VF87 L210I
Outline: as §1

[7] = test system: Q8VF87 V108T E162D V184F I202L L210I A279V
Outline: as §1

[8] = test system: Q8VF87 V108T E162D V184F I202L L210I
Outline: as §1

[9] = test system: Q8VF87 V108T E162D V184F I202L
Outline: as §1

[10] = test system: Q8VF87 V108T E162D V184F
Outline: as §1

[11] = test system: Q8VF87 V108T E162D
Outline: as §1

[12] = test system: Q8VF87 V108T
Outline: as §1

[13] = test system: Q8VF87 V184F
Outline: as §1

[14] = molecular target: UniProt A0PK57
Sequence of UniProt A0PK57 (A0PK57 as listed by the source): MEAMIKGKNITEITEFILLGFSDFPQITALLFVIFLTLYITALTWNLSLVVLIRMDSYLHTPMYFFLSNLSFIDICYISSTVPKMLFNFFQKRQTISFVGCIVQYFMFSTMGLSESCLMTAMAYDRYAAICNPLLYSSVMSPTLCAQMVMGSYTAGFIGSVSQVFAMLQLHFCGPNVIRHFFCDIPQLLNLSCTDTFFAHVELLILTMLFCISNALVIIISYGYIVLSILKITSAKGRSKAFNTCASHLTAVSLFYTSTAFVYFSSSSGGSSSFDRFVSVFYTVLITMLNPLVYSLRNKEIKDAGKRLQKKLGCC
Outline: as §1

[15] = molecular target: Or8b3 (Mus musculus) (UniProt Q60886)
Sequence of Or8b3 (Mus musculus) (Q60886 whole entry): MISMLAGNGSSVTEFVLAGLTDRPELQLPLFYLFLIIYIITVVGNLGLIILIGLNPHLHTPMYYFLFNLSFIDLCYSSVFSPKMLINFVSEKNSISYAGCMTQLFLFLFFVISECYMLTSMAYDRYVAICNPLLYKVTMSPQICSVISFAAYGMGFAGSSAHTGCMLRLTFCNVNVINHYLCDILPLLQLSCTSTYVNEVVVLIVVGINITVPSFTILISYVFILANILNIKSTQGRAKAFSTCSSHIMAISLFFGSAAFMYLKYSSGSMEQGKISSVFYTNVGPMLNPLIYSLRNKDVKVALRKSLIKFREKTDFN
Outline: as §1

[16] = molecular target: UniProt A2ASV2
Sequence of UniProt A2ASV2 (A2ASV2 as listed by the source): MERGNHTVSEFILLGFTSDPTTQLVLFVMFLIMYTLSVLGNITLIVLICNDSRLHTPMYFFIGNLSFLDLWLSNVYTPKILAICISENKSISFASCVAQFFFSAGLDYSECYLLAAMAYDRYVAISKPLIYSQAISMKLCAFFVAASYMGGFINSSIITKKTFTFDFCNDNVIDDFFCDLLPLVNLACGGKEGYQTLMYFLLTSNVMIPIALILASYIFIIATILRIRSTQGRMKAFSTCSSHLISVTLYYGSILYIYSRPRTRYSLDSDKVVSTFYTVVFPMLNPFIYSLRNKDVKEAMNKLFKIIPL
Outline: as §1

[17] = test system: Q8N628 T20A L289V
Outline: as §1

[18] = test system: Q8NGC2 A119T
Outline: as §1

[19] = test system: Q8NGH7 D88N
Outline: as §1

Compound: CCCCCCCCS
- odorant receptor agonist call [1]: inactive
- odorant receptor agonist call [2]: inactive

Compound: CCC(C(=O)O)c1ccccc1 (configuration not stated)
- odorant receptor agonist call [1]: inactive
- odorant receptor agonist call [2]: inactive

Compound: CCCCCC1=C(C)CCC1=O
- odorant receptor agonist call [1]: inactive
- odorant receptor agonist call [2]: active

Compound: CCC(S)C(C)CO (configuration not stated)
- odorant receptor agonist call [3]: inactive
- odorant receptor agonist call [4]: inactive
- odorant receptor agonist call [5]: inactive
- odorant receptor agonist call [6]: inactive
- odorant receptor agonist call [7]: inactive
- odorant receptor agonist call [8]: inactive
- odorant receptor agonist call [9]: inactive
- odorant receptor agonist call [10]: inactive
- odorant receptor agonist call [11]: inactive
- odorant receptor agonist call [12]: inactive
- odorant receptor agonist call [13]: inactive

Compound: CCCCCC(=O)CC
- odorant receptor agonist call [1]: inactive
- odorant receptor agonist call [2]: inactive

Compound: CCCC(=O)C(C)=O
- odorant receptor agonist call [1]: inactive
- odorant receptor agonist call [2]: inactive

Compound: O=C(c1ccccc1)c1ccccc1
- odorant receptor agonist call [1]: inactive
- odorant receptor agonist call [2]: inactive

Compound: C=CCOC(=O)CCCCCC
- odorant receptor agonist call [1]: inactive
- odorant receptor agonist call [2]: inactive

Compound: CCCCCC=O
- odorant receptor agonist call [1]: inactive
- odorant receptor agonist call [2]: inactive

Compound: O=C1Cc2ccccc2O1
- odorant receptor agonist call [1]: inactive
- odorant receptor agonist call [2]: inactive

Compound: CCCCC(C)=O
- odorant receptor agonist call [1]: inactive
- odorant receptor agonist call [2]: inactive

Compound: CCCCCCCC(C)=O
- odorant receptor agonist call [1]: inactive
- odorant receptor agonist call [2]: inactive

Compound: CC(=O)OCC=C(C)C
- odorant receptor agonist call [1]: inactive
- odorant receptor agonist call [2]: inactive

Compound: CC1CCCCCCCCCCCCC(=O)C1 (configuration not stated)
- odorant receptor agonist call [14]: inactive

Compound: CCCCC(=O)CC
- odorant receptor agonist call [1]: inactive
- odorant receptor agonist call [2]: inactive

Compound: O=C1CCOc2ccccc21
- odorant receptor agonist call [1]: inactive
- odorant receptor agonist call [2]: inactive
- odorant receptor agonist call [15]: inactive
- odorant receptor agonist call [16]: inactive

Compound: CC(=O)OCc1ccccc1
- odorant receptor agonist call [1]: inactive
- odorant receptor agonist call [2]: inactive

Compound: CCCC(C)=O
- odorant receptor agonist call [1]: inactive
- odorant receptor agonist call [2]: inactive

Compound: COc1cc(C(=O)O)ccc1O
- odorant receptor agonist call [1]: inactive
- odorant receptor agonist call [2]: inactive

Compound: CCCCCCOC(C)=O
- odorant receptor agonist call [1]: inactive
- odorant receptor agonist call [2]: inactive

Compound: CCCCCCC=CCCC=O
- odorant receptor agonist call [17]: inactive
- odorant receptor agonist call [18]: inactive
- odorant receptor agonist call [19]: inactive

Compound: CC(C)=CCCC(C)CCO (configuration not stated)
- odorant receptor agonist call [1]: inactive
- odorant receptor agonist call [2]: inactive

Compound: CCCCCCCCCCO
- odorant receptor agonist call [1]: inactive
- odorant receptor agonist call [2]: inactive

Compound: CC(=O)Oc1ccccc1
- odorant receptor agonist call [1]: inactive
- odorant receptor agonist call [2]: inactive

Compound: O=c1ccc2ccccc2o1
- odorant receptor agonist call [1]: active
- odorant receptor agonist call [2]: inactive
- odorant receptor agonist call [15]: active
- odorant receptor agonist call [16]: active

Compound: CCCCCCCCCC(=O)[O-].[H+]
- odorant receptor agonist call [1]: inactive
- odorant receptor agonist call [2]: inactive

Compound: CCOC(=O)C(C)C
- odorant receptor agonist call [1]: inactive
- odorant receptor agonist call [2]: inactive
